This is a sample that favours compounds with a hit; in the whole collection about 6.7% have one here.
PREPL inhibitor = PREPL enzyme inhibitors, primary screen, biochemical, fluorescence polarization; 320,000 compounds, 0.68% hits; inhibition, % at 5.96 µM; recombinant PREPL, fluorescence polarization activity-based probe; in the data active = inhibition above about 43%;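 also: 0% = enzyme with DMSO and 100% = wells lacking enzyme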
NR3A LBD binder = binders of NR3A ligand-binding domain, primary screen, biophysical, differential scanning fluorimetry, uHTS; NR3A LBD differential scanning fluorimetry, Tm shift; 0% = protein alone, 100% = glycine-bound protein; Tm shift relative to glycine control, % at 25 µM; 340,000 compounds, 2.5% hits;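 active = melting temperature shift of at least 10% of the positive control shift, at one fixed dose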
CSC inhib = cancer stem cell viability inhibitors, primary screen, luminescence. 300,000 compounds, 1.1% hits. cancer stem cell-like cells viability. inhibition, % at 7.5 µM. AID 2717, 2010; in the data active = inhibition above about 75%; inconclusive = no clear call, values can overlap the other calls; tested in HMLE shEcad cells
T cruzi repl = inhibitors of intracellular T. cruzi growth, primary screen, luminescence, NIH3T3 host cells. inhibition, % (test concentration not listed). AID 1885, 2009. 300,000 compounds, 1.4% hits. T. cruzi beta-gal in NIH3T3, 90 h;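 active = mean inhibition across valid replicates above about 55%, limit read from the data; inconclusive = mean below that limit but half or more replicates reach it; inactive = mean below it, under half of replicates reach it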;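 also: signal also drops with host cell toxicity which is not excluded here; 0% = plate median of DMSO wells and 100% = zero luminescence signal; higher percent means less beta-gal luminescence so fewer parasites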
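System: NIH/3T3 fibroblasts plus reporter T. cruzi. Medium: DMEM plus 2% FBS. Probe or stimulus: 5000 reporter trypomastigotes per well. Compound: single 50 nL compound addition per well in DMSO. Incubation: co-culture of at least 90 h after 3 h attachment. Detection: GalScreen β-gal luminescence, detergent lysis, 60 min. Evaluation: parasite load inhibition, %.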
CHOP inh = inhibitors of CHOP promoter induction, primary screen, cell-based, unfolded protein response, luciferase reporter; inhibition, % at 10 µM; 220,000 compounds, 3.8% hits; CHO-K1 CHOP-promoter luciferase, tunicamycin-induced, 15-18 h; AID 2732, 2010;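 active = compounds that reduced the stress-induced luciferase reporter signal by more than about 70% of percent inhibition, limit read from the data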;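 also: 0% = tunicamycin plus vehicle and 100% = wells without tunicamycin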
Beta cell apopt = inhibitors of cytokine-induced beta cell apoptosis, primary screen, luminescence. 300,000 compounds, 0.8% hits. INS-1E cytokine-induced death, ATP luminescence, 48 h; percent of positive-control rescue, neutral wells zero. protection from apoptosis, % (concentration not given with the values);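 active = Every replicate reaches about 75%, or at least half do and their mean reaches it too, limit read from the data; inconclusive = At least half of replicates reach the limit but their mean does not; inactive = Under half of replicates reach the limit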;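 also: 0% = cytokine-treated negative control wells and 100% = positive control rescue; higher means more ATP so stronger rescue from cytokine killing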
The depositor's hits bear a star; ? = inconclusive; · = no result shown.

SMILES	PREPL inhibitor	NR3A LBD binder	CSC inhib	T cruzi repl	CHOP inh	Beta cell apopt
Cc1ccc(-c2n[nH]c(=O)c3ccccc23)cc1S(=O)(=O)N(C)C	16	-1	-15	1	·	3
Cc1ccc(C(=O)N2CCN3C(=O)c4ccccc4C23c2ccc(Cl)cc2)cc1 (configuration not stated)	-9	-2	21	18	-90	3
O=C(COc1ccc2ccccc2c1)Nc1ccc2c3c(cccc13)CC2	7	-4	16	-47	92*	0
CCN(CC)CCCNC(=S)N1CCN(c2nc(-c3ccccc3)cs2)CC1	38	4	79*	19	·	·
CC1CCN(S(=O)(=O)c2ccc(NC(=O)Cc3ccccc3)cc2)CC1	-4	-2	25	13	85*	-2
CCOc1ccc(Nc2cc(C)nc(-n3nc(C)cc3C)n2)cc1	5	-1	57	51	·	91*
COc1cccc(/C=N/NC(=O)c2ccoc2C)c1	-3	0	6	6	-50	1
Clc1ccc(Nc2ncnc3c2cnn3-c2ccccc2)cc1	-2	2	32	17	21	19
Cc1ccc(C(=O)Nc2nc(-c3ccccn3)cs2)s1	5	8	43	·	·	95*
Cc1oc2c(c(=O)c1C)C(=O)CC(c1ccccc1)C2 (configuration not stated)	-2	-1	-14	-7	27	·
CCC(C)(C)c1ccc(OCCN2C(=O)NC(C)(C)C2=O)cc1	4	3	-1	-7	43	·
CC(=O)O[C@H]1[C@H](O)[C@H](Oc2c(O)c(C)c3c4c2[C@@H](C)CC[C@@H]4[C@@H](C)C[C@H]3C=C(C)C)O[C@@H](C)[C@H]1O	6	2	·	·	·	·
O=C1/C(=C/c2cccc([N+](=O)[O-])c2)CCc2ccccc21	12	11*	-8	3	16	-2
Cc1ccc(-c2csc(NC(=O)c3ccc([N+](=O)[O-])o3)n2)cc1	-47	6	127*	70*	·	46
Cc1ccccc1CN1CCNC(=O)C1CC(=O)NC1CCCCCCC1 (configuration not stated)	8	-4	-18	36	·	-5
C=C(C)COC(=O)C1CC2OC2CC1C(=O)OCC(=C)C (configuration not stated)	·	1	·	·	·	·
COc1ccc(/C=c2\s/c(=C/C(=O)c3ccc(C)cc3)[nH]c2=O)cc1OC	23	4	-11	-5	100*	2
COc1ccc(N(CC(=O)Nc2ccc(F)c(Cl)c2)S(=O)(=O)c2c(C)noc2C)cc1	8	16*	41	9	-5	7
CCCCCCC1CC(CCC(=O)Nc2ccc([N+](=O)[O-])cc2)C(=O)O1 (configuration not stated)	-12	0	0	10	84*	1
Clc1ccc2c(c1)Nc1ccccc1CC2	16	-9	4	23	·	-8
O=C(CN(Cc1ccccc1Cl)C(=O)c1csnn1)NCc1ccc2c(c1)OCO2	10	-4	·	9	·	0
O=C(O)CCCNC(=O)CCCn1nnc2ccccc2c1=O	1	0	-3	2	4	8
N#Cc1ccc(-c2ccc(Cl)cc2)nc1SCC(=O)c1cccc(Cl)c1	14	1	10	6	-1	91*
CC1CN(Cc2ccccc2)C(C)CC1O (configuration not stated)	-13	1	-10	15	35	-3
CCOc1ccc(NC(=O)CN(C)C(=O)c2cc3c(s2)CCC(C)C3)cc1OCC (configuration not stated)	12	-1	-3	·	·	-1
COc1ccc(C2CC(c3ccccc3F)=NN2c2ccc(S(N)(=O)=O)cc2)cc1 (configuration not stated)	·	3	·	·	·	·
Clc1ccc(-c2cc3ccccc3[nH]2)cc1	6	17*	14	-10	95*	·
CCOc1ccc(C(=O)NC2CC(=O)N(c3ccc4c(c3)OCCO4)C2)cc1 (configuration not stated)	-2	1	-24	-6	·	·

High-throughput results deposited in PubChem by several laboratories.
